Our source for the Activity and LC50 values is ChEMBL document CHEMBL2429860, “4-Phenyl-3,4-dihydroquinolone derivatives from Aspergillus nidulans MA-143, an endophytic fungus isolated from the mangrove plant Rhizophora stylosa” (J Nat Prod, 2013).

The source made the active and inactive calls. The rule behind the calls is not given here.

Data set [1] relates to HL-60. In words: Cytotoxicity against human HL60 cells. The format is functional, cell-based.
Data set [2] deals with MDA-MB-231. As to the kind of experiment: Cytotoxicity against human MDA-MB-231 cells. The format is functional, cell-based.
In data set [3] the test system is Staphylococcus aureus. As to the kind of experiment: Antibacterial activity against Staphylococcus aureus by well diffusion method. It is filed as functional, organism-based. The gist of the method:
(§1)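 Agar well diffusion test run against E. coli and S. aureus, with chloromycetin as the positive control.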
A general note: A growth-free zone around the sample is the usual read-out of agar diffusion tests.

Data set [4] deals with Escherichia coli. As to the kind of experiment: Antibacterial activity against Escherichia coli by well diffusion method. It is filed as functional, organism-based. The gist of the method:
as §1

In data set [5] the test system is K562. As to the kind of experiment: Cytotoxicity against human K562 cells. It is filed as functional, cell-based.
The subject of data set [6] is Bel-7402. As to the kind of experiment: Cytotoxicity against human Bel7402 cells. The format is functional, cell-based.
A short description of data set [7]: Toxicity in brine shrimp. It is filed as organism-based. The following applies: artemia salina, in vivo; read-out: LD50 (the source's name). The procedure, abridged:
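Lethality test using brine shrimp (Artemia salina).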

On to `C=C(C)[C@H]1CC[C@](C)(/C=C/c2ccc3c(c2O)[C@@](O)(c2ccccc2)[C@H](OC)C(=O)N3)O1`, for which the result in data set [1], in data set [2], in data set [3], in data set [4], in data set [5] and in data set [6] was inactive.

Consider `CO[C@@H]1C(=O)Nc2ccc(/C=C/[C@]3(C)CCC(=O)[C@@H](C)C3)c(O)c2[C@@]1(O)c1ccccc1` [AFLAQUINOLONE A], for which the LC50 in data set [7] came out at 5.5 µM.

Take `CO[C@@H]1C(=O)Nc2ccc(CC=C(C)C)c(O)c2[C@@]1(O)c1ccccc1`: the outcome in data set [1], in data set [2], in data set [3], in data set [4], in data set [5] and in data set [6] was inactive. Further, the LC50 in data set [7] came out at 4.5 µM.

Consider `O=C1Nc2ccccc2[C@@](O)(c2ccc(O)cc2)[C@@H]1O`, for which the result in data set [1], in data set [2], in data set [3], in data set [4], in data set [5] and in data set [6] was inactive.

With `CO[C@@H]1C(=O)Nc2ccc(/C=C/[C@@]3(C)CC[C@H](C(C)(C)O)O3)c(O)c2[C@@]1(O)c1ccccc1`, the result in data set [1], in data set [2], in data set [3], in data set [4], in data set [5] and in data set [6] was inactive. Besides, the LC50 in data set [7] worked out at 7.1 µM.

`CO[C@@H]1C(=O)Nc2ccccc2[C@@]1(O)c1ccccc1`: the outcome in data set [1], in data set [2], in data set [3], in data set [4], in data set [5] and in data set [6] was inactive.

`CO[C@@H]1C(=O)Nc2ccc(O)cc2[C@@]1(O)c1ccccc1`: the outcome in data set [1], in data set [2], in data set [3], in data set [4], in data set [5] and in data set [6] was inactive.
